In ChEMBL document CHEMBL1125323, “Potent V2/V1a vasopressin antagonists with C-terminal ethylenediamine-linked retro-amino acids” (J Med Chem, 1992) one finds pA2 and ED data, which are given here for 31 molecules.

In assay [1] the target is T1, Vasopressin receptor (Rattus norvegicus, UniProt P48974+P30560+Q00788). In words: Antivasopressor potency in terms of negative logarithm of the effective doses divided by the estimated volume of distribution. In kind it is functional. The essentials:
(§1)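 Rats anesthetized with urethane, pretreated with phenoxybenzamine; blood pressure responses recorded. USP posterior pituitary reference standard as agonist, given intravenously with antagonist. ED (nmol/kg) is the antagonist dose at which 2x units of agonist match the response to x units without antagonist, log-interpolated from doses above and below. In vivo pA2 uses assumed distribution volume 67 mL/kg.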

For assay [2], the target named is T1, Vasopressin receptor. Briefly: Antiantidiuretic potency in terms of negative logarithm of the effective doses divided by the estimated volume of distribution. In kind it is functional, Urine. The essentials:
(§2)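 Water-loaded rats under ethanol anesthesia; urine flow followed. USP posterior pituitary reference standard as agonist, all injections intravenous. Effective dose (nmol/kg) is the antagonist dose reducing the response to 2x units of agonist to that of x units alone, interpolated on a log scale between bracketing doses. pA2 = negative log of ED divided by assumed distribution volume 67 mL/kg.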

Assay [3] deals with T2, Vasopressin receptor (Rattus norvegicus) (UniProt P48974+P30560+Q00788). In words: Antiantidiuretic potency in terms of measuring changes in urine flow in water-loaded rats under ethanol anesthesia. In kind it is functional. The essentials:
as §2

Assay [4] has as its target T2, Vasopressin receptor (Rattus norvegicus). Briefly: Antivasopressor potency in terms of blood pressure response in rats anesthetized with urethane and pretreated with phenoxybenzamine. In kind it is functional. The essentials:
as §1

For `CCOc1ccc(C[C@H]2NC(=O)CC3(CCCCC3)SSC[C@@H](C(=O)N[C@@H](CCCN=C(N)N)C(=O)NCC(=O)NCCN)NC(=O)[C@H](CC(N)=O)NC(=O)[C@H](C(C)C)NC(=O)[C@H](Cc3ccccc3)NC2=O)cc1`, the pA2 (commonly the negative logarithm of the molar antagonist concentration that doubles the agonist concentration needed for the same response) on Vasopressin receptor [1] is 8.05; on Vasopressin receptor [2], 8.03.

`CCOc1ccc(C[C@H]2NC(=O)CC3(CCCCC3)SSC[C@@H](C(=O)NCCNC(=O)[C@@H](N)CCCN)NC(=O)[C@H](CC(N)=O)NC(=O)[C@H](C(C)C)NC(=O)[C@H](Cc3ccccc3)NC2=O)cc1`: the pA2 on Vasopressin receptor [1] was 7.8; at Vasopressin receptor [2], 7.55.

As for `CCOc1ccc(C[C@H]2NC(=O)CC3(CCCCC3)SSC[C@H](C(=O)NCCNC(=O)[C@H](N)CCCCN)NC(=O)[C@@H](CC(N)=O)NC(=O)[C@H](C(C)C)NC(=O)[C@@H](Cc3ccccc3)NC2=O)cc1`, the ED is 1.2 nM/kg in assay [3] and 0.82 nM/kg in assay [4].

For `CCOc1ccc(C[C@H]2NC(=O)CC3(CCCCC3)SSC[C@H](C(=O)N3CCCC3C(=O)N[C@@H](CCCN=C(N)N)C(=O)NCCNC(=O)[C@H](N)CCCN=C(N)N)NC(=O)[C@@H](CC(N)=O)NC(=O)[C@H]([C@H](C)CC)NC(=O)[C@@H](Cc3ccccc3)NC2=O)cc1` (some centres not stated), the ED in assay [3] was 0.57 nM/kg; in assay [4], 0.36 nM/kg.

Take `CCOc1ccc(C[C@@H]2NC(=O)CC3(CCCCC3)SSC[C@@H](C(=O)NCCNC(=O)[C@@H](N)CCCN=C(N)N)NC(=O)[C@H](CC(N)=O)NC(=O)[C@H](C(C)C)NC(=O)[C@H](Cc3ccccc3)NC2=O)cc1`: the values for the pA2 at Vasopressin receptor [1] and on Vasopressin receptor [2] were 7.97 and 6.39, respectively.

As for `CC[C@@H](C)[C@H]1NC(=O)CC2(CCCCC2)SSC[C@@H](C(=O)NCCNC(=O)[C@@H](N)CCCN=C(N)N)NC(=O)[C@H](CC(N)=O)NC(=O)[C@H](C(C)C)NC(=O)[C@H](Cc2ccccc2)NC1=O`, the values for the pA2 at Vasopressin receptor [1] and at Vasopressin receptor [2] were 6.16 and 5.8, respectively.

Turning to `CCOc1ccc(C[C@H]2NC(=O)CC3(CCCCC3)SSC[C@H](C(=O)NCCNC(=O)[C@H](N)CCCN)NC(=O)[C@@H](CC(N)=O)NC(=O)[C@H](C(C)C)NC(=O)[C@@H](Cc3ccccc3)NC2=O)cc1`, the ED in assay [3] came to 1.9 nM/kg; in assay [4] it was 1.06 nM/kg.

`CCOc1ccc(C[C@H]2NC(=O)CC3(CCCCC3)SSC[C@@H](C(=O)NCCNC(=O)[C@H](N)CCCCN)NC(=O)[C@H](CC(N)=O)NC(=O)[C@H](C(C)C)NC(=O)[C@H](Cc3ccccc3)NC2=O)cc1`: the values for the pA2 at Vasopressin receptor [1] and at Vasopressin receptor [2] were 7.92 and 7.76, respectively.

Turning to `CCOc1ccc(C[C@H]2NC(=O)CC3(CCCCC3)SSC[C@@H](C(=O)NCCNC(=O)[C@H](N)CCCN=C(N)N)NC(=O)[C@H](CC(N)=O)NC(=O)[C@H](C(C)C)NC(=O)[C@H](Cc3ccccc3)NC2=O)cc1`, the pA2 on Vasopressin receptor [1] is on record as 8.15; on Vasopressin receptor [2] it was 7.95.

On to `CCOc1ccc(C[C@H]2NC(=O)CC3(CCCCC3)SSC[C@H](C(=O)N3CCCC3C(=O)N[C@H](CCCN=C(N)N)C(=O)NCCNC(=O)[C@H](N)CCCN=C(N)N)NC(=O)[C@@H](CC(N)=O)NC(=O)[C@H](C(C)C)NC(=O)[C@@H](Cc3ccccc3)NC2=O)cc1` (some centres not stated), for which the ED was determined as 1.4 nM/kg in assay [3] and 0.51 nM/kg in assay [4].

In the case of `CC(C)[C@@H]1NC(=O)[C@H](Cc2ccccc2)NC(=O)[C@@H](Cc2ccccc2)NC(=O)CC2(CCCCC2)SSC[C@@H](C(=O)NCCNC(=O)[C@@H](N)CCCN=C(N)N)NC(=O)[C@H](CC(N)=O)NC1=O`, the pA2 is reported as 7.64 on Vasopressin receptor [1] and 6.91 on Vasopressin receptor [2].

Take `CCOc1ccc(C[C@H]2NC(=O)CC3(CCCCC3)SSC[C@@H](C(=O)NCCNC(=O)[C@H](N)CCCN)NC(=O)[C@H](CC(N)=O)NC(=O)[C@H](C(C)C)NC(=O)[C@H](Cc3ccccc3)NC2=O)cc1`: the pA2 was 8.06 at Vasopressin receptor [1] and 7.24 at Vasopressin receptor [2].

On to `CCOc1ccc(C[C@H]2NC(=O)CC3(CCCCC3)SSC[C@@H](C(=O)N[C@@H](CCCN=C(N)N)C(=O)NCC(N)=O)NC(=O)[C@H](CC(N)=O)NC(=O)[C@H](C(C)C)NC(=O)[C@H](Cc3ccccc3)NC2=O)cc1`, for which the results for the pA2 at Vasopressin receptor [1] and on Vasopressin receptor [2] were 8.09 and 7.82, respectively.

Regarding `CCOc1ccc(C[C@H]2NC(=O)CC3(CCCCC3)SSC[C@H](C(=O)NCCNC(=O)C(N)CCCN=C(N)N)NC(=O)[C@@H](CC(N)=O)NC(=O)[C@H](C(C)C)NC(=O)[C@@H](Cc3ccccc3)NC2=O)cc1` (some centres not stated), the ED in assay [3] is 2.1 nM/kg; in assay [4], 0.75 nM/kg.

On to `CC[C@H](C)[C@H]1NC(=O)CC2(CCCCC2)SSC[C@H](C(=O)NCCNC(=O)C(N)CCCN=C(N)N)NC(=O)[C@@H](CC(N)=O)NC(=O)[C@H](C(C)C)NC(=O)[C@@H](Cc2ccccc2)NC1=O` (some centres not stated), for which the ED in assay [3] was 100 nM/kg; in assay [4], 47 nM/kg.

Regarding `CCOc1ccc(C[C@H]2NC(=O)CC3(CCCCC3)SSC[C@@H](C(=O)N3CCC[C@H]3C(=O)N[C@@H](CCCN=C(N)N)C(=O)NCCNC(=O)[C@@H](N)CCCN=C(N)N)NC(=O)[C@H](CC(N)=O)NC(=O)[C@H](C(C)C)NC(=O)[C@H](Cc3ccccc3)NC2=O)cc1`, the pA2 is on record as 8.15 on Vasopressin receptor [1] and 7.68 on Vasopressin receptor [2].

Consider `CCOc1ccc(C[C@H]2NC(=O)CC3(CCCCC3)SSC[C@H](C(=O)NCCN)NC(=O)[C@@H](CC(N)=O)NC(=O)[C@H](C(C)C)NC(=O)[C@@H](Cc3ccccc3)NC2=O)cc1`, for which the ED in assay [3] came out at 5.7 nM/kg; in assay [4] it was 0.47 nM/kg.

Take `CCOc1ccc(C[C@H]2NC(=O)CC3(CCCCC3)SSC[C@H](C(=O)NCCNC(=O)[C@@H](CCCN=C(N)N)NC(=O)[C@H](N)CCCN=C(N)N)NC(=O)[C@@H](CC(N)=O)NC(=O)[C@H](C(C)C)NC(=O)[C@@H](Cc3ccccc3)NC2=O)cc1`: the ED in assay [3] was determined as 1.8 nM/kg; in assay [4], 0.86 nM/kg.

As for `CCOc1ccc(C[C@H]2NC(=O)CC3(CCCCC3)SSC[C@@H](C(=O)N3CCC[C@H]3C(=O)NCCNC(=O)[C@H](N)CCCCN)NC(=O)[C@H](CC(N)=O)NC(=O)[C@H](C(C)C)NC(=O)[C@H](Cc3ccccc3)NC2=O)cc1`, the pA2 at Vasopressin receptor [1] was 8.08; at Vasopressin receptor [2] it was 7.78.

Take `CCOc1ccc(C[C@H]2NC(=O)CC3(CCCCC3)SSC[C@H](C(=O)N3CCCC3C(=O)NCCNC(=O)[C@@H](N)CCCCN)NC(=O)[C@@H](CC(N)=O)NC(=O)[C@H](C(C)C)NC(=O)[C@@H](Cc3ccccc3)NC2=O)cc1` (some centres not stated): the figures for the ED in assay [3] and in assay [4] were 1.2 nM/kg and 0.57 nM/kg, respectively.

Take `CCOc1ccc(C[C@H]2NC(=O)CC3(CCCCC3)SSC[C@H](C(=O)NCCNC(=O)[C@@H](N)CCCN=C(N)N)NC(=O)[C@@H](CC(N)=O)NC(=O)[C@H](C(C)C)NC(=O)[C@@H](Cc3ccccc3)NC2=O)cc1`: the values for the ED in assay [3] and in assay [4] were 0.83 nM/kg and 0.47 nM/kg, respectively.

Turning to `CCOc1ccc(C[C@H]2NC(=O)CC3(CCCCC3)SSC[C@H](C(=O)N3CCCC3C(=O)NCCNC(=O)[C@@H](N)CCCN)NC(=O)[C@@H](CC(N)=O)NC(=O)[C@H](C(C)C)NC(=O)[C@@H](Cc3ccccc3)NC2=O)cc1` (some centres not stated), the ED was 0.82 nM/kg in assay [3] and 0.95 nM/kg in assay [4].

As to `CC(C)[C@@H]1NC(=O)[C@@H](Cc2ccccc2)NC(=O)[C@@H](Cc2ccccc2)NC(=O)CC2(CCCCC2)SSC[C@H](C(=O)NCCNC(=O)C(N)CCCN=C(N)N)NC(=O)[C@@H](CC(N)=O)NC1=O` (some centres not stated), the ED in assay [3] amounted to 8.4 nM/kg; in assay [4], 1.7 nM/kg.

For the molecule `CCOc1ccc(C[C@H]2NC(=O)CC3(CCCCC3)SSC[C@H](C(=O)N[C@H](CCCN=C(N)N)C(=O)NCC(=O)NCCN)NC(=O)[C@@H](CC(N)=O)NC(=O)[C@H](C(C)C)NC(=O)[C@@H](Cc3ccccc3)NC2=O)cc1`, the results for the ED in assay [3] and in assay [4] were 0.65 nM/kg and 0.59 nM/kg, respectively.

With `CCOc1ccc(C[C@H]2NC(=O)CC3(CCCCC3)SSC[C@H](C(=O)N[C@H](CCCN=C(N)N)C(=O)NCC(N)=O)NC(=O)[C@@H](CC(N)=O)NC(=O)[C@H](C(C)C)NC(=O)[C@@H](Cc3ccccc3)NC2=O)cc1`, the ED in assay [3] stood at 1.1 nM/kg; in assay [4], 0.56 nM/kg.

`CCOc1ccc(C[C@H]2NC(=O)CC3(CCCCC3)SSC[C@H](C(=O)NCCNC(=O)CN)NC(=O)[C@@H](CC(N)=O)NC(=O)[C@H](C(C)C)NC(=O)[C@@H](Cc3ccccc3)NC2=O)cc1`: the ED is 18 nM/kg in assay [3] and 1.66 nM/kg in assay [4].

Take `CCOc1ccc(C[C@H]2NC(=O)CC3(CCCCC3)SSC[C@H](C(=O)N[C@H](CCCN=C(N)N)C(=O)NCC(=O)NCCNC(=O)[C@H](N)CCCN=C(N)N)NC(=O)[C@@H](CC(N)=O)NC(=O)[C@H](C(C)C)NC(=O)[C@@H](Cc3ccccc3)NC2=O)cc1`: the ED was 0.91 nM/kg in assay [3] and 0.73 nM/kg in assay [4].

In the case of `CCOc1ccc(C[C@@H]2NC(=O)CC3(CCCCC3)SSC[C@H](C(=O)NCCNC(=O)C(N)CCCN=C(N)N)NC(=O)[C@@H](CC(N)=O)NC(=O)[C@H](C(C)C)NC(=O)[C@@H](Cc3ccccc3)NC2=O)cc1` (some centres not stated), the ED stood at 27 nM/kg in assay [3] and 0.76 nM/kg in assay [4].

Consider `CCOc1ccc(C[C@H]2NC(=O)CC3(CCCCC3)SSC[C@H](C(=O)N3CCCC3C(=O)NCCNC(=O)[C@@H](N)CCCN=C(N)N)NC(=O)[C@@H](CC(N)=O)NC(=O)[C@H](C(C)C)NC(=O)[C@@H](Cc3ccccc3)NC2=O)cc1` (some centres not stated), for which the ED in assay [3] turned out to be 0.81 nM/kg; in assay [4], 0.48 nM/kg.

For `CC(C)C[C@H]1NC(=O)CC2(CCCCC2)SSC[C@H](C(=O)NCCNC(=O)C(N)CCCN=C(N)N)NC(=O)[C@@H](CC(N)=O)NC(=O)[C@H](C(C)C)NC(=O)[C@@H](Cc2ccccc2)NC1=O` (some centres not stated), the ED in assay [3] was above 234 nM/kg; in assay [4], 58 nM/kg.

As to `CCOc1ccc(C[C@H]2NC(=O)CC3(CCCCC3)SSC[C@H](C(=O)NCCNC(=O)[C@@H](N)CCCN)NC(=O)[C@@H](CC(N)=O)NC(=O)[C@H](C(C)C)NC(=O)[C@@H](Cc3ccccc3)NC2=O)cc1`, the ED in assay [3] came out at 4 nM/kg; in assay [4] it was 0.59 nM/kg.
